PGC1a acetyl inh: PGC1a acetylation modulation, inhibitor mode. U2OS PGC1a acetylation, AlphaScreen anti-acetyl-lysine; with virally co-expressed GCN5 acetyltransferase. inhibition, % at 15.6 µM. 350,000 compounds, 0.17% hits;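 active = every replicate shows inhibition of at least 40%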;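 also: 0% = neutral control wells and 100% = positive control wells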
Cneo AK release: Cryptococcus neoformans lysis via adenylate kinase release. C. neoformans lysis, adenylate kinase release luminescence, 4 h; normalised: neutral wells 0, clomiphene wells 100. lysis activity, % at 15 µM. 360,000 compounds, 0.2% hits;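 active = mean lysis activity across replicates of at least 80%, whatever share of replicates individually reach that level; inactive = mean lysis activity below 80%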
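Material: C. neoformans cells | Amount: Yeast cell density of 5 × 10^6 cells/mL | Medium: Fresh YPD growth medium | Dosing: Single dose | Times: Static 4 h at 37 °C with compound, 1 h detection | Detection: AK luminescence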
Ecoli rRNA inh: inhibits bacterial ribosomal RNA function over humanized ribosomes; E. coli WT GFP vs humanized-ribosome RFP mutants, fluorescence, 24 h; active compounds read low; DMSO median 0, no signal -100; GFP signal change (wild-type ribosome), % (no concentration beside the values); AID 720706; 350,000 compounds, 1.6% hits;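 active = significant combined selectivity score with lowered wild-type GFP, culture density cut under 30%, mutant RFP and density less affected; inactive = any of these conditions unmet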
FGF22 binding: FGF22 (human) thermal shift binding. Q9HCT0. recombinant FGF22 thermal shift, SYPRO orange fluorescence; percent of sucrose octasulfate shift, DMSO zero. activity (Tm shift, normalised), % at 9.99 µM. 340,000 compounds, 1.5% hits. AID 651658;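 active = mean Tm shift, scaled 0 neutral to 100 positive control, at about 1.3% or above, every replicate too, limit read from the data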
Target sequence (Q9HCT0 whole entry, looked up): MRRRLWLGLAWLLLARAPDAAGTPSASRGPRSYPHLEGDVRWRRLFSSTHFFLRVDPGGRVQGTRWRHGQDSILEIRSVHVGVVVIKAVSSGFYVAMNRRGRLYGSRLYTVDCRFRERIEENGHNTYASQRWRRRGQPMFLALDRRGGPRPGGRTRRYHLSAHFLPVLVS
Env fusion inh: HIV envelope-mediated fusion inhibition | HeLa-JRFL Env/CEM21 cell fusion, luciferase | inhibition, % at 12.3 µM | 360,000 compounds, 1.1% hits | AID 651610;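 active = mean replicate inhibition score of at least 50 and every replicate individually at or above 50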;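 also: 0% = plate neutral controls and 100% = maraviroc near 300 nM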
ERAP1 HTS inh: blocks human ERAP1 aminopeptidase activity. Q9NZ08. recombinant ERAP1, Leu-AMC fluorescence, 60 min. inhibition, % at 10.7 µM. 340,000 compounds, 0.15% hits;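 active = mean replicate inhibition of at least 30%, or all replicates individually reaching that 30% level; inactive = mean below 30% and not every replicate reaching it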;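 also: 0% = neutral control wells and 100% = L-leucinethiol positive control wells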
Starred values were filed as active, the others as inactive; . = no result shown; [ ] = remark or other dose. The list is not random: actives were taken first. Their share in the collection is about 3.5%.

SMILES	PGC1a acetyl inh	Cneo AK release	Ecoli rRNA inh	FGF22 binding	Env fusion inh	ERAP1 HTS inh
COc1ccc(N2CCN(c3ncnc4scc(-c5ccc(F)cc5)c34)CC2)cc1	6	2	-24*	0	16	5
N#Cc1c(-c2ccccc2)nc(SCC(=O)Nc2ccccc2)[nH]c1=O	.	-3	.	.	3	.
CCOC(=O)CSc1nc(-c2ccccc2)nc2ccc(C)cc12	-13	.	20	43*	12	1
O=C(c1cc(F)ccc1F)C1CCCN(C(=O)CCN2CCCCO2)C1 (stereo unspecified)	5	5	14	43*	-4	9
CO[C@@H]1CN(C)C(=O)c2cc(NC(=O)Nc3ccc(C(F)(F)F)cc3)ccc2OC[C@H](C)NC[C@@H]1C	-9	0	-27	-1	7[16.7 µM]	-3
C/C(=C/CCC(C)(O)C1CC[C@@]2(C)[C@@H]3CC=C4[C@@H](CC[C@H](O[C@H]5O[C@@H](CO)[C@H](O)[C@@H](O)[C@@H]5O)C4(C)C)[C@]3(C)C(=O)C[C@]12C)CO[C@@H]1O[C@H](CO)[C@@H](O)[C@H](O)[C@H]1O (stereo partly specified)	3	-1	-9	0	88*	2
C[C@H](CO)N1C[C@H](C)[C@H](CN(C)S(=O)(=O)c2ccc(Cl)cc2)OCc2ccccc2-c2c(n(C)c3ccccc23)C1=O	-16	0	3	0	82*	4
O=C(Cc1cccc(NC(=O)C2CCN(C(=O)CCc3ccccc3)CC2)c1)Nc1cccc(C(=O)N2CCCCC2)c1	.	1	-7	0	1	-1
COc1ccccc1C(=O)NC(=S)N1CCc2ccccc21	.	.	-24*	0	13	5
COc1cccc(NC(=O)N(C)C[C@H]2Oc3cc(C#Cc4ccncc4)ccc3S(=O)(=O)N([C@H](C)CO)C[C@H]2C)c1	-22	1	0	1	-10	9
Cc1ccc(-c2nnnn2-c2ccc(C)cc2)cc1	-3	.	-9	43	14	4
CC1C/C(=C/c2ccncc2)C(=O)/C(=C/c2ccncc2)C1 (stereo unspecified)	35	1	-22*	0	81*	3
Cc1noc(NS(=O)(=O)c2ccc(NC(=O)c3ccc(OC(C)C)cc3)cc2)c1C	.	.	-31*	1	-7	-1
Cc1ccsc1/C=C1/NC(=O)N(Cc2ccc(F)cc2)C1=O	.	.	.	43*	-99	-2
O=C(NCCOc1nc(N2CCCCC2)nc(N2CCCCC2)n1)Nc1ccccc1	13	11	1	44*	12	1
CS(=O)(=O)N1CCN(c2ccccc2NC(=S)NC(=O)c2cccs2)CC1	-7	.	6	43*	-22	2
Cc1ncc(CO)c(/C=N/NC(=O)c2ccccc2Br)c1O	.	.	9	0	-12	54*
CN(C(=O)CSc1nc(O)cc(=O)n1-c1ccccc1F)c1ccccc1	.	1	4	0	65*	-2
Cc1cc(C)c(C(=O)CN2C(=O)NC3(CCCCCC3)C2=O)cc1C	-10	.	2	0	-12	-1
Cc1ccc(Cl)cc1N1CCN(S(=O)(=O)N2CCCCC2)CC1	-5	.	-28	0	20	2
O=C(CSCc1c(Cl)cccc1Cl)Nc1ccc2c(c1)OCO2	1	-2	.	.	-11	.
CC1CC(C)CN(C(=O)COC(=O)Cc2c[nH]c3ccccc23)C1 (stereo unspecified)	.	-1	-7	0	.	1
CCS(=O)(=O)N1Cc2ccccc2CC1C(=O)NC(C)C12CC3CC(CC(C3)C1)C2 (stereo unspecified)	-2	-1	.	.	102*	.
COc1ccc(C(=O)NNC(=O)c2cccc3ccccc23)cc1	3	-2	6	44*	.	2
Cc1ccsc1/C=N/Nc1cccc(C(=O)O)c1	.	.	5	0	68*	-14
SMILES	PGC1a acetyl inh	Cneo AK release	Ecoli rRNA inh	FGF22 binding	Env fusion inh	ERAP1 HTS inh
Nc1nnc(SCC(=O)Nc2ccc(Cl)c(C(=O)O)c2)s1	1	.	12	0	24	-3
CN(C)CCCN(C(=O)c1ccc(S(=O)(=O)N(C)C)cc1)c1nc2cc3c(cc2s1)OCO3	.	0	6	43*	18	-4
Nc1cc2c(cc1N)-c1ccccc1C2	3	-4	-3	-1	-17	0
CSc1sc(C(=O)Nc2ccc(F)cc2F)c2c1C=CCC2	1	0	-26*	0	-11	-5
CCOC(=O)C1CCCN(C(=O)c2cccs2)CC1 (stereo unspecified)	-1	-2	.	0	-1	1
Cc1ccc(-n2c(C)nc3ccsc3c2=O)cc1	.	0	-36*	0	25	.
CC(C)NC(=O)Nc1ccc2c(c1)CC(=O)N([C@H](C)CO)C[C@H](C)[C@@H](CN(C)S(=O)(=O)c1ccc(Cl)cc1)O2	2	1	0	0	.	1
CCN1C(=O)[C@@H]2[C@@H]3CN(S(=O)(=O)c4ccc(C)cc4)[C@@H](c4cccc5ccccc45)[C@@H]3C(=O)C[C@@H]2C1=O	-11	4	5	0	-27	0
CS(=O)(=O)c1nc(S(=O)(=O)c2ccc(Cl)cc2)c(NCCCN2CCOCC2)s1	1	1	8	0	7	0
O=C(NCc1ccco1)C1CCN(C(=O)c2ccc(Cl)cc2Cl)CC1	-6	5	0	0	2	-3
Cc1ccc(C(=O)OCC(=O)NC2CCS(=O)(=O)C2)c(C)c1 (stereo unspecified)	.	1	2	0	.	-2
Cc1ccc(S(=O)(=O)N(C)Cc2ccc(C(=O)N/N=C/c3ccc(OC(F)F)cc3OC(F)F)cc2)cc1	.	1	.	0	66*	-3
COc1ccc2[nH]cc(CCNC(=S)NCCc3ccccc3)c2c1	.	2	-35*	.	-3	3
CCC1(CC)C(C#N)C(=O)NC(=O)C1C#N (stereo unspecified)	6	1	1	0	5	-2
O=S(=O)(Nc1ccc(-n2cccc2)cc1)c1ccc(Cl)c(Cl)c1	3	.	-45*	0	11	-2
O=C(/C=C/c1ccccc1)N(Cc1cccc(Cl)c1)C1CCS(=O)(=O)C1 (stereo unspecified)	6	.	-35*	0	-9	6
OC[C@@H]1CN(Cc2ccccc2)C[C@H](n2cnc3c(NCc4ccco4)ncnc32)O1	101*	0	2	0	-4	1
CC(=O)c1cccc(NC(=O)NC2CCCCCCC2)c1	2	-1	-29	0	-32	0
O=C1c2cccc3c(N4CCCCC4)ccc(c23)C(=O)N1c1cccc(O)c1	.	.	13	44*	-30	0
O=C1Nc2ccccc2C1=Nc1ccc(-c2nnc3n2CCCCC3)cc1	4	0	-12	43*	6	1
Cc1ccc(CSc2nnc([C@@H]3CCCN3C(=O)OC(C)(C)C)o2)cc1	-2	.	-16*	0	6	2
